From ChEMBL document CHEMBL1123874, “Polychlorinated biphenyls and related compound interactions with specific binding sites for thyroxine in rat liver nuclear extracts” (J Med Chem, 1987)

Legend:
Rattus norvegicus [1] = assay: Body weight was determined in TCDD-treated rats at a dose of 37 ug/Kg; assay type: functional
How it was run: (§1)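 Male Sprague–Dawley rats (200–250 g, 6 weeks old), in groups of five, were dosed by gavage with TCDD at 0, 12, 25, 37 or 50 µg/kg body weight in corn oil (0.1 mL/kg). Controls received corn oil alone. Animals were killed by CO2 9 days after dosing.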

Rattus norvegicus [2] = assay: Liver weight was determined in TCDD-treated rats at a dose of 25 ug/Kg; assay type: functional; how it was run: as §1
Rattus norvegicus [3] = assay: Body weight was determined in TCDD-treated rat at a dose of 12 ug/Kg; assay type: functional; how it was run: as §1
Rattus norvegicus [4] = species: Rattus norvegicus; assay: Serum T4 level was determined in rats; assay type: functional, organism-based; how it was run: as §1
[5] = Binding affinity of [125I]T4 to rat liver nuclear extract at a dose of 12 ug/Kg
How it was run: (§2)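 Male Sprague–Dawley rats (200–250 g), five per group, gavaged with TCDD (0, 12, 25, 37 or 50 µg/kg) in corn oil at 0.1 mL/kg; controls got corn oil. Livers were taken after 9 days and pooled per group. Nuclear extract (10 µg protein, buffer B, pH 7.6) was incubated 2 h at 25 °C with 0.1–2.4 nM [125I]T4. Bound ligand was isolated on Sephadex G-25, specific binding taken as total minus excess-T4, Scatchard analysis, duplicates.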

[6] = Binding affinity of [125I]-T4 to rat liver nuclear extract at a dose of 37 ug/Kg; how it was run: as §2
Rattus norvegicus [7] = assay: Serum T4 level was determined in TCDD-treated rat at a dose of 12 ug/Kg; assay type: functional, organism-based; how it was run: as §1
Rattus norvegicus [8] = assay: Serum T4 level was determined in TCDD-treated rat at a dose of 25 ug/Kg; assay type: functional, organism-based; how it was run: as §1
Rattus norvegicus [9] = assay: Number of T4 binding sites in rat liver from TCDD treated rats at a dose of 37 ug/Kg; assay type: functional; how it was run: as §2
Rattus norvegicus [10] = assay: Liver weight was determined in TCDD-treated rats at a dose of 50 ug/Kg; assay type: functional; how it was run: as §1
Rattus norvegicus [11] = assay: Number of T4 binding sites in rat liver from TCDD treated rats at a dose of 25 ug/Kg; assay type: functional; how it was run: as §2
Rattus norvegicus [12] = assay: Number of T4 binding sites in rat liver from TCDD treated rats at a dose of 50 ug/Kg; assay type: functional; how it was run: as §2
Rattus norvegicus [13] = assay: Serum T4 level was determined in TCDD-treated rat at a dose of 37 ug/kg; assay type: functional, organism-based; how it was run: as §1
Rattus norvegicus [14] = species: Rattus norvegicus; assay: Number of T4 binding sites in rat liver from TCDD treated rats; assay type: functional; how it was run: as §2
Rattus norvegicus [15] = species: Rattus norvegicus; assay: Body weight (after treatment) was determined; assay type: functional; how it was run: as §1
Rattus norvegicus [16] = assay: Liver weight was determined in TCDD-treated rat at a dose of 12 ug/Kg; assay type: functional; how it was run: as §1
Rattus norvegicus [17] = assay: Serum T4 level was determined in TCDD-treated rat at a dose of 50 ug/Kg; assay type: functional, organism-based; how it was run: as §1
Rattus norvegicus [18] = assay: Liver weight was determined in TCDD-treated rats at a dose of 37 ug/Kg; assay type: functional; how it was run: as §1
Rattus norvegicus [19] = assay: Body weight was determined in TCDD-treated rats at a dose of 50 ug/Kg; assay type: functional; how it was run: as §1
[20] = Binding affinity of [125I]T4 to rat liver nuclear extract at a dose of 25 ug/Kg; how it was run: as §2
[21] = Binding affinity of [125I]T4 to rat liver nuclear extract (CONTROL); how it was run: as §2
[22] = Binding affinity of [125I]T4 to rat liver nuclear extract at a dose of 50 ug/Kg; how it was run: as §2
Rattus norvegicus [23] = assay: Number of T4 binding sites in rat liver from TCDD treated rats at a dose of 12 ug/Kg; assay type: functional; how it was run: as §2
Rattus norvegicus [24] = assay: Body weight was determined in TCDD-treated rats at a dose of 25 ug/Kg; assay type: functional; how it was run: as §1
Rattus norvegicus [25] = species: Rattus norvegicus; assay: Liver weight was determined in rats; assay type: functional; how it was run: as §1

Clc1cc2c(cc1Cl)Oc1cc(Cl)c(Cl)cc1O2 [2,3,7,8-TETRACHLORODIBENZO-P-DIOXIN]
Weight (Rattus norvegicus [1]): <274 g
Weight (Rattus norvegicus [2]): <18.3 g
Weight (Rattus norvegicus [3]): 293 g
Serum T4 (Rattus norvegicus [4]): 7.6 µg/dL
Kd [5]: 0.48 nM
Kd [6]: 0.69 nM
Serum T4 (Rattus norvegicus [7]): < 5.6 µg/dL
Serum T4 (Rattus norvegicus [8]): < 4.4 µg/dL
Activity (Rattus norvegicus [9]): <8.71 nM/mg
Weight (Rattus norvegicus [10]): <19.9 g
Activity (Rattus norvegicus [11]): <4.12 nM/mg
Activity (Rattus norvegicus [12]): <6.65 nM/mg
Serum T4 (Rattus norvegicus [13]): < 4.1 µg/dL
Activity (Rattus norvegicus [14]): <3.24 nM/mg
Weight (Rattus norvegicus [15]): 302 g
Weight (Rattus norvegicus [16]): <18.9 g
Serum T4 (Rattus norvegicus [17]): < 4.2 µg/dL
Weight (Rattus norvegicus [18]): <19.3 g
Weight (Rattus norvegicus [19]): <271 g
Kd [20]: 0.56 nM
Kd [21]: 0.7 nM
Kd [22]: 0.72 nM
Activity (Rattus norvegicus [23]): <4.06 nM/mg
Weight (Rattus norvegicus [24]): <273 g
Weight (Rattus norvegicus [25]): 15.1 g
